Measured values: article PMC7311271 (Nature chemical biology, 2020)

Legend:
recombinant human G6PD = recombinant human G6PD (Homo sapiens, UniProt P11413); experiment: G6PD diaphorase-coupled enzymatic assay; type: biochemical
How it was run: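 Recombinant human G6PD was expressed in E. coli with an N-terminal His6 tag, purified on Ni, thrombin-cleaved and size-excluded. Reactions started with 1 mM G6P at 30 °C, read each minute (ex 530/em 590 nm). RFU/min was normalised to no-compound wells, and IC50 came from a 4-parameter fit.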

[1] = tested on: G6PD cellular activity in HCT116 cells; experiment: NADPH active hydride 2H-labeling from [1-2H]-glucose in HCT116 cells; type: cell-based, human
How it was run: (§1)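 HCT116 cells were incubated 2 h at 37 °C, 5% CO2 in medium containing [1-2H]-glucose tracer plus increasing doses of the test compound. Read-out was 2H transfer to the NADPH active hydride or to free palmitic acid, measured by LC-MS; dose-response curves, n = 3.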

[2] = tested on: G6PD cellular activity in HepG2 cells; experiment: 6-pg levels in HepG2 cells; type: cell-based, human
How it was run: (§2)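 Adherent HepG2 or HCT116 cells were grown to 80% confluency in 6-well plates, then given fresh medium containing the test compound over a dose range. They were incubated 2 h at 37 °C, 5% CO2. Metabolites were extracted ~30 min at −20 °C, scraped and centrifuged (15 min, 16,000 rpm, 4 °C). Supernatants were analysed by LC-MS for 6-pg, NADPH and NADP+ (n = 3).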

active CD4+ T cells = experiment: Intracellular cytokines in active CD4+ T cells; type: cell-based, mouse; details: PMA + IO, increasing doses
How it was run: (§3)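 Mouse CD4+ or CD8+ T cells were activated 48 h with plate-bound anti-CD3 (10 µg/ml)/anti-CD28 (5 µg/ml), IL-2 (100 U/mL) and 100 μM alanine, then kept in IL-2 and used at day 4–5. Cells were restimulated 6 h with PMA (20 ng/ml) + ionomycin (1 ug/ml), GolgiStop and increasing test-compound concentrations. After Live/Dead Aqua, CD4/CD8a surface staining, fixation and permeabilisation, IFNγ, TNFα and IL-2 were read by flow cytometry.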

[3] = tested on: active CD8+ and CD4+ T cells; experiment: Intracellular ROS; type: cell-based, mouse; details: 2 h
How it was run: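 Active mouse T cells were incubated 2 h with increasing test-compound concentrations, then stained with CellROX Green and a viability dye and analysed by flow cytometry.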

active CD8+ T cells [4] = experiment: Fatty acid synthesis; type: cell-based, mouse; details: 2 h, [U-13C]glucose tracer
neutrophils = experiment: NADPH in neutrophils; type: cell-based
How it was run: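 Mouse neutrophils were enriched by negative selection from femur/tibia bone marrow of 8–12 week old mice. Cells were cultured in RPMI with 10% heat-inactivated FBS, 5 mM HEPES and 2 mM EDTA. Metabolites were extracted after 30 min of PMA stimulation and analysed for NADPH by LC-MS.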

CD4+ T cells = experiment: CD4+ T cell proliferation by CFSE dilution; type: cell-based, mouse; details: day 3 post-activation
How it was run: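 In a Treg suppression set-up, mouse Tconv cells were labeled with CFSE and Treg cells with CellTrace Violet. Tconv cells were stimulated with irradiated antigen-presenting cells plus CD3ε mAb (1 µg/mL). After 72 h, proliferation was read by flow cytometry as dye dilution.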

active CD8+ T cells [5] = experiment: Intracellular cytokines in active CD8+ T cells; type: cell-based, mouse; details: PMA + IO, increasing doses
How it was run: as §3

G6PD in HepG2 lysates = G6PD in HepG2 lysates (Homo sapiens, UniProt P11413); experiment: Cellular thermal shift assay; type: binding; details: 50 μM, up to 56 °C
How it was run: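 Lysates took test compound or DMSO for 30 min on ice, then were heated 3 min at 47, 50, 53 or 56 °C. After 3 min cooling at room temperature, insoluble material was spun out (17,000 g, 20 min). G6PD signal is expressed relative to the DMSO control.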

HCT116 cells [6] = experiment: Colony formation; type: cell-based, human; details: increasing doses
[7] = tested on: RBC = red blood cells (mouse); experiment: LC-MS quantification of NADPH pools, RBCs; type: cell-based
How it was run: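 Mouse blood was collected by cardiac puncture into heparin. Serum and buffy coat were removed after a 500 rpm spin at 4 °C, and cells were washed three times in PBS and used immediately in RPMI. Red cells (2×10^6 in 1 mL, 12-well plates) were incubated with the test compound, acid-extracted, neutralised with NH4HCO3, and analysed for NADPH by LC-MS.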

[8] = tested on: mouse naïve CD8+ T cells stimulated by CD3/CD28 + IL-2; experiment: T cell activation markers; type: cell-based; details: increasing concentrations
How it was run: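 Naïve CD8+ T cells were isolated from mouse spleens as strained single-cell suspensions in PBS with 0.5% BSA and 2 mM EDTA. Cells were rested with IL-7 (50 U/mL) or stimulated 48 h on plate-bound anti-CD3 (10 µg/ml) plus anti-CD28 (5 µg/ml) in RPMI with 100 μM alanine and IL-2 (100 U/mL), with increasing test compound. Read-outs were Live/Dead Aqua viability, surface CD69 and CD25, and FSC-A size. Two independent experiments were run.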

[9] = tested on: G6PD cellular activity in HCT116-mPgd cells; experiment: 6-pg levels in HCT116-mPgd cells; type: cell-based, human; details: dose response, compared with DHEA
HCT116 cells [10] = experiment: Metabolomics in wild-type and ΔG6PD HCT116 cells; type: cell-based, human; details: 50 μM, 2 h
How it was run: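 Adherent cells were grown to 80% confluency. Medium containing test compound was added, and cells were held at 37 °C in 5% CO2 for 2 h. Extraction was at −20 °C for ~30 min, after which wells were scraped and extracts centrifuged (16,000 rpm, 15 min, 4 °C). Supernatants were stored at −80 °C and analysed by LC-MS.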

HCT116 and HepG2 cells = experiment: NADPH pools and NADP+/NADPH ratio in HCT116 and HepG2 cells; type: cell-based, human
How it was run: as §2

[11] = tested on: bone marrow derived macrophages; experiment: Intracellular cytokines and iNOS in bone marrow derived macrophages; type: cell-based, mouse
How it was run: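 Mouse bone-marrow progenitors from femur and tibia were matured in DMEM with 10% FBS and 20% L929-conditioned medium. Macrophages were stimulated 6 h with LPS (100 ng/mL) + IFNγ (20 ng/mL), with GolgiStop and increasing test-compound concentrations. Cells were stained with Live/Dead Aqua, fixed and permeabilised, and stained for TNFα, IL-6 and iNOS before flow cytometry; 2 independent experiments.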

CD8+ T cells [12] = experiment: Untargeted metabolomics on CD8+ T cells; type: cell-based, mouse; details: active CD8+ T cells, 2 h
How it was run: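 Active mouse CD8+ T cells were treated 2 h with the test compound. Water-soluble metabolites were extracted and profiled by LC-MS; mean, n = 3. Metabolites with fold-change > 4 were flagged.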

[13] = tested on: oxPPP flux in active CD8+ T cells; experiment: Absolute oxPPP flux by 14CO2 emission; type: cell-based, mouse; details: 10 μM, 4 h
How it was run: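 Active mouse CD8+ T cells were used at day 4 post plate-bound anti-CD3/anti-CD28 stimulation, cultured with IL-2. Three million cells were incubated 4 h in a sealed flask with 0.1% DMSO or 10 μM test compound. Released 14CO2 was trapped in 10 M KOH, the reaction was stopped with 1 M HCl, and radioactivity was counted by scintillation. Flux (fmol h-1 cell-1) was normalised to cell number, labeling time and tracer fraction; mean ± SD, n = 5.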

CD8+ T cells [14] = experiment: CD8+ T cell proliferation by Cell Trace Violet dilution; type: cell-based, mouse; details: day 4 post-activation
How it was run: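 Naïve CD8+ T cells were isolated from mouse spleen by magnetic bead selection and stained with CellTrace Violet. Cells were kept naïve with IL-7 or stimulated with anti-CD3/anti-CD28 + IL-2, in increasing test-compound concentrations. Cells were refed at days 2 and 3. At day 4, dye dilution was read by flow cytometry with propidium iodide as viability stain; 2 independent experiments.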

[15] = tested on: G6PD in active mouse CD8+ and CD4+ T cells; experiment: NADPH labeling, NADPH, NADP+ and 6-pg levels in active T cells; type: cell-based
How it was run: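 Active CD8+ T cells (day 4–5 post-activation), including cells from G6PD-Tg mice and littermate controls, were treated 2 h with increasing test-compound doses, with a [1-2H]-glucose tracer for labeling. For reversibility, cells were pretreated 2 h, then moved to final media for 2 h. For absolute quantification, extracts were spiked with NADP+ or NADPH standards, and packed cell volume was taken as 1.5 µL per 2 × 10^6 cells. Analysis was by LC-MS, n = 3, two-tailed unpaired t-test.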

T cell lineages = experiment: LC-MS quantification of NADPH and NADP+ pools, T cell lineages; type: cell-based
How it was run: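 Suspension T cells (2×10^6 in 1 mL medium, 12-well plates) were incubated with the test compound. Metabolites were acid-extracted 5 min on ice and neutralised with NH4HCO3. After centrifugation (15 min, 16,000 rpm, 4 °C), supernatants were analysed for NADPH and NADP+ by LC-MS.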

[16] = tested on: mouse bone-marrow derived macrophages; experiment: LC-MS quantification of NADPH pools, macrophages; type: cell-based
[17] = tested on: CD4+ T cells (Foxp3+ iTreg); experiment: Foxp3+ iTreg formation and proliferation; type: cell-based, mouse; details: CD3/CD28 stimulation in the presence of TGF-β
[18] = tested on: G6PD cellular activity in HCT116 cells; experiment: Free palmitic acid; type: cell-based, human; details: dose response
How it was run: as §1

mouse neutrophils = experiment: Neutrophil oxidative burst assay; type: cell-based; details: PMA 100 nM, 50 μM
How it was run: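 Mouse bone-marrow neutrophils were plated at 2 × 10^5 cells/well in bicarbonate-free RPMI 1640 on Cell-Tak-coated wells, spun 200 × g for 1 min and rested 1 h at 37 °C. Test compound (50 µM) or vehicle was added just before the run. Oxidative burst was triggered with PMA (100 nM), and rotenone + antimycin A (0.5 µM each) were added at t = 20 min. OCR was measured by extracellular flux analysis; n = 6.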

CD8+ T cells [19] = experiment: CD8+ T cell viability; type: cell-based, mouse
human neutrophils = experiment: Neutrophil oxidative burst assay; type: cell-based; details: PMA 100 nM, 50 μM
How it was run: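 Human neutrophils were plated at 5 × 10^4 cells/well in RPMI 1640 with 0.1% human serum albumin on Cell-Tak-coated wells, spun 200 × g for 1 min and rested 1 h at 37 °C. Test compound (50 µM) or vehicle was added just before the run. Burst was triggered with PMA (100 nM), and OCR was measured by extracellular flux analysis; n = 6.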

Chain of recombinant human G6PD (P11413 28-515): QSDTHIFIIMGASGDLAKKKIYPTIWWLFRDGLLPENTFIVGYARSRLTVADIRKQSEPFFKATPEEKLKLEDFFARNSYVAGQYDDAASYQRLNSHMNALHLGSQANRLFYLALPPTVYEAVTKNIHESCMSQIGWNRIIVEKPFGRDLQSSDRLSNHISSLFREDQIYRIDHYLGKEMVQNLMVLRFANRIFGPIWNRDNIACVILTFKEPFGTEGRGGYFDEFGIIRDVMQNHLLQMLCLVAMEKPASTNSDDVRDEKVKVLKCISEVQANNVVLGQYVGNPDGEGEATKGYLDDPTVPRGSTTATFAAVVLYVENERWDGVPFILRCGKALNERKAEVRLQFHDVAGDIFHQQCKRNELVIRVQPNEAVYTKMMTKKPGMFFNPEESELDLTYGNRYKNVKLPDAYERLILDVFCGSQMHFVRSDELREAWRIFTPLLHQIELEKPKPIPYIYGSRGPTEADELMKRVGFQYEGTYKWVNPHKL
Chain of G6PD in HepG2 lysates (P11413 whole entry): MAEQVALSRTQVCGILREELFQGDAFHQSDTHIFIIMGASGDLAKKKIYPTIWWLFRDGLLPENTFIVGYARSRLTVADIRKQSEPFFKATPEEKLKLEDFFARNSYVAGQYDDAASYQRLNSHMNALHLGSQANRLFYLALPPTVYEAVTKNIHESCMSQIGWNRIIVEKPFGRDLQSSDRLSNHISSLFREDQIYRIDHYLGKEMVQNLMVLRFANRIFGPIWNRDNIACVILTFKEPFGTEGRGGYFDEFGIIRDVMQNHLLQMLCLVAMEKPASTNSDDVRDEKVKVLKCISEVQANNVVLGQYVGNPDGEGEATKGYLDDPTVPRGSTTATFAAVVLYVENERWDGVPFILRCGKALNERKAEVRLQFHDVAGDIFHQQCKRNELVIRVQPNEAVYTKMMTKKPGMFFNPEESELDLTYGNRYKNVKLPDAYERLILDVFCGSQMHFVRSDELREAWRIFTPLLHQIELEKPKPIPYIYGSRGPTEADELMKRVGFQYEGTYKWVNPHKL

Compound: CN(c1cccc(C#N)c1)c1ncc2c(n1)CCCC2=O [G6PDi-neg-ctrl, 3-[methyl(5-oxo-5,6,7,8-tetrahydroquinazolin-2-yl)amino]benzonitrile]
- in vitro activity against human G6PD (recombinant human G6PD): lacked any activity

Compound: OC[C@H]1O[C@@H](Oc2cc(O)cc(/C=C/c3ccc(O)cc3)c2)[C@H](O)[C@@H](O)[C@@H]1O [polydatin, reference compound]
- effect on NADPH active hydride labeling ([1]; 50 μM, 2 h): failed to decrease
- effect on 6-pg levels ([2]; HepG2 cells, 50 μM, 2 h): failed to decrease

Compound: Cc1cccc(Nc2ncc3c(n2)CCCC3=O)c1 [G6PDi-precursor, 2-[(3-methylphenyl)amino]-5,6,7,8-tetrahydroquinazolin-5-one]
- in vitro activity against human G6PD (recombinant human G6PD): low micromolar

Compound: N#Cc1cc(Nc2ncc3c(n2)CCCCC3=O)cs1 [G6PDi-1, 4-([5-oxo-6H,7H,8H,9H-cyclohepta[d]pyrimidin-2-yl]amino)thiophene-2-carbonitrile]
- IL-2 and TNF-α production (active CD4+ T cells): blocked
- reactive oxygen species (ROS) [3]: elevated
- fatty acid synthesis (active CD8+ T cells [4]): nearly completely ablated
- effect on NADPH (neutrophils): did impact NADPH
- proliferation of CD4+ T cells (CD4+ T cells): minimal effect
- IFNγ and TNF-α production (active CD8+ T cells [5]): blocked
- thermal stabilization of G6PD (G6PD in HepG2 lysates): significant thermal stabilization
- colony formation (HCT116 cells [6]): dose-dependent decrease
- sensitivity of NADPH pools [7]: fairly sensitive
- dose-dependent decrease in 2H transfer to NADPH's active hydride ([1]; dose response): dose-dependent decrease
- upregulation of activation markers and activation-dependent increase in cell size [8]: did not alter
- suppression of 6-pg levels [9]: much more effectively suppressed
- off-target metabolic effects (HCT116 cells [10]): some potential off-target effects on purine nucleosides
- NADPH pools (HCT116 and HepG2 cells; HCT116 and HepG2 cells): largely unperturbed
- NADP+/NADPH (HCT116 and HepG2 cells; HCT116 cells, dose response): dose-dependent increase
- LPS-induced pro-inflammatory cytokine production or iNOS upregulation [11]: did not decrease
- mode of binding to G6PD (recombinant human G6PD; in vitro dilution experiments and competition assays against both substrates): reversibly and non-competitively
- specificity of metabolic effects (CD8+ T cells [12]): clean on-target activity
- absolute oxPPP flux [13]: blocked
- activation-dependent proliferation (CD8+ T cells [14]): minimal effect
- time to restoration of NADPH, NADP+ and 6-pg levels after removing the inhibitor ([15]; activated CD8+ T cells): ≤ 2 h
- effect of G6PD overexpression on dose response of NADPH and NADP+ ([15]; active CD8+ T cells from G6PD-Tg mice vs littermate controls): markedly shifted the dose response
- time to onset of effects on NADPH labeling and NADP+, NADPH and 6-pg levels ([15]; active CD8+ T cells, 50 μM): ≤ 10 min
- NADPH and 6-pg levels ([15]; mouse CD8+ and CD4+ T cells day 4–5 post-activation): decreased
- 2H transfer from glucose to NADPH ([15]; mouse CD8+ and CD4+ T cells day 4–5 post-activation, 10 μM, [1-2H]-glucose): completely blocked
- decrease in NADPH (T cell lineages): greater than 10 fold
- dose-dependent decrease in 6-pg levels ([2]; HepG2 cells, dose response): dose-dependent decrease
- IC50 ([2]; Homo sapiens, HepG2, read-out: IC50 for decrease in 6-pg levels): ~13 µM
- effect on NADPH [16]: did not decrease
- formation and proliferation of Foxp3+ cells [17]: unaffected
- dose-dependent decrease in 2H transfer to C16:0 [18]: dose-dependent decrease
- oxidative burst (oxygen consumption rate) (mouse neutrophils): decreased
- viability (CD8+ T cells [19]): minimal effect
- oxidative burst (oxygen consumption rate) (human neutrophils): decreased
